Test results reported in ChEMBL document CHEMBL1143652, “Joys of molecules. 2. Endeavors in chemical biology and medicinal chemistry” (J Med Chem, 2005).

Columns and labels:
Somatostatin receptor = assay: Binding affinity for SRIF (somatostatin) receptor; assay type: protein assay
1A9/ptx-22 [1] = assay: (§1) Inhibitory concentration against beta-tubulin mutant 1A9PTX22 cell line; assay type: functional, cell-based; conditions: Homo sapiens
1A9/ptx-22 [2] = assay: as §1; assay type: functional, cell-based; conditions: Homo sapiens; remark: listed apart in the source
1A9/ptx-10 [3] = assay: (§2) Inhibitory concentration against beta-tubulin mutant 1A9PTX10 cell growth; assay type: functional, cell-based; conditions: Homo sapiens
1A9 [4] = assay: Inhibitory concentration against ovarian carcinoma 1A9 cell growth; assay type: functional, cell-based; conditions: Homo sapiens
1A9/ptx-10 [5] = assay: as §2; assay type: functional, cell-based; conditions: Homo sapiens; remark: listed apart in the source
[6] = molecular target: Tubulin beta-4B chain (Homo sapiens) (UniProt P68371); assay: Percent […] of tubulin by the compound; assay type: functional
Method in brief: (§3)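 Tubulin polymerization was read as percent polymerization, with test drug at 100 µM and a 90 min incubation.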

OVCAR-3 = assay: Cytotoxicity by measuring inhibitory concentration against ovcar-3 tumor cell line; assay type: functional, cell-based, Homo sapiens
Bacteria = assay: Minimum inhibitory concentration against bacterial strains; assay type: functional
Nucleic Acid = assay: Binding affinity towards DNA extracted from MOLT-4 cells; assay type: cell-free; conditions: Homo sapiens
1A9 [7] = assay: Cytotoxicity against 1A9 human ovarian carcinoma cells; assay type: functional, cell-based
[8] = molecular target: Tubulin beta-4B chain (Homo sapiens) (UniProt P68371); assay: (§4) Tubulin polymerization at a concentration of 100 uM incubated for 90 minutes; assay type: functional; method in brief: as §3
[9] = molecular target: Tubulin beta-4B chain (Homo sapiens) (UniProt P68371); assay: as §4; method in brief: as §3

Sequence of Tubulin beta-4B chain (Homo sapiens) (P68371 whole entry): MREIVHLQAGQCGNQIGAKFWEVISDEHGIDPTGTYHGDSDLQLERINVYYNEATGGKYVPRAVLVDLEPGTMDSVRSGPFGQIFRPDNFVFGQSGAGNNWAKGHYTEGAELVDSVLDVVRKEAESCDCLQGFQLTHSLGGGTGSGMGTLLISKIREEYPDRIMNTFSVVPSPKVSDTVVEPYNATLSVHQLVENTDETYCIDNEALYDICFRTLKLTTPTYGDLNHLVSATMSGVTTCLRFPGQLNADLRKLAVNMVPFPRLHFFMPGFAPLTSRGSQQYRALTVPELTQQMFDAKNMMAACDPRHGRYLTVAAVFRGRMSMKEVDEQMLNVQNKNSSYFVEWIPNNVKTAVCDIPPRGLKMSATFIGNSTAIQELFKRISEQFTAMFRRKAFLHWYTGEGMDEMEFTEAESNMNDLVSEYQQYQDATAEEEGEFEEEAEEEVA

Compound	IC50 (1A9/ptx-22 [1]) [nM]	IC50 (1A9/ptx-22 [2]) [nM]	IC50 (1A9/ptx-10 [3]) [nM]	IC50 (1A9 [4]) [nM]	IC50 (1A9/ptx-10 [5]) [nM]	other results
NCCCCCOCC1OC(OCCc2cc3ccccc3[nH]2)C(OCc2ccccc2)CC1OCc1ccccc1 (stereo not drawn)	–	–	–	–	–	IC50 (Somatostatin receptor): 8400 nM
NCCCCCCOC[C@@H]1O[C@@H](OCCc2cc3ccccc3[nH]2)[C@@H](OCc2ccccc2)[C@@H](OCc2ccccc2)[C@@H]1OCc1ccccc1	–	–	–	–	–	IC50 (Somatostatin receptor): 11000 nM
C/C(=C\c1ccc(C)cn1)[C@@H]1C[C@@H]2C[C@@H]2CCC[C@H](C)[C@H](O)[C@@H](C)C(=O)C(C)(C)[C@@H](O)CC(=O)O1	4.22	4.22	19.2	2.5	19.2	–
CC(=O)OC1C(=O)[C@@]2(C)[C@H]([C@H](OC(=O)c3ccc(N(C)C)cc3)[C@]3(O)C[C@H](OC(=O)[C@H](O)[C@@H](NC(=O)c4ccccc4)c4ccccc4)C(C)=C1C3(C)C)[C@]1(OC(C)=O)CO[C@@H]1C[C@@H]2O (stereo partly drawn)	–	–	–	–	–	IC50 (OVCAR-3; Homo sapiens, OVCAR-3): 2210 nM; IC50 (OVCAR-3; ovcar-3): 2200 nM
OCCCCCNCC1OC(OCCc2cc3ccccc3[nH]2)C(OCc2ccccc2)C(OCc2ccccc2)C1OCc1ccccc1 (stereo not drawn)	–	–	–	–	–	IC50 (Somatostatin receptor): 14000 nM
Cc1cccc(C)c1SSCCNC(=O)/C(Cc1cccc(Br)c1)=N/O	–	–	–	–	–	MIC (Bacteria): 0.11 ug m/L
CSc1nc(/C=C(\C)[C@@H]2C[C@@H]3O[C@]3(C)CCC[C@H](C)[C@H](O)[C@@H](C)C(=O)C(C)(C)[C@@H](O)CC(=O)O2)cs1	0.25	0.25	0.26	0.17	0.26	–
CCNC1COC(OC2C(OC)OC(C)C(NOC3CC(O)C(SC(=O)c4c(C)c(Br)c(OC5OC(C)C(O)C(OC)C5O)c(OC)c4OC)C(C)O3)C2O)CC1OC (stereo not drawn)	–	–	–	–	–	K obs (Nucleic Acid): 10 µM
O=C(/C=C/c1ccccc1)N/C=C/C[C@H]1C[C@H]2C[C@H](O)C[C@H](Cc3cccc(O)c3C(=O)O1)O2	–	–	–	–	–	IC50 (1A9 [7]): 50 nM
CCNC1COC(OC2C(OC)OC(C)C(NOC3CC(O)C(SC(=O)c4c(C)c(C)c(OC5OC(C)C(O)C(OC)C5O)c(OC)c4OC)C(C)O3)C2O)CC1OC (stereo not drawn)	–	–	–	–	–	K obs (Nucleic Acid): 38 µM
C/C(=C\c1ccc(C)cn1)[C@@H]1C[C@@H]2O[C@]2(C)CCC[C@H](C)[C@H](O)[C@@H](C)C(=O)C(C)(C)[C@@H](O)CC(=O)O1	0.15	0.15	0.6	0.15	0.6	TP [6]: 92%
CCNC1COC(OC2C(OC)OC(C)C(NOC3CC(O)C(SC(=O)c4c(C)c(I)c(OC5OC(C)C(O)C(OC)C5O)c(OC)c4OC)C(C)O3)C2O)CC1OC (stereo not drawn)	–	–	–	–	–	K obs (Nucleic Acid): 4.1 µM
C/C(=C\c1csc(C)n1)[C@@H]1C[C@@H]2O[C@@H]2CCC[C@H](C)[C@H](O)[C@@H](C)C(=O)C(C)(C)[C@@H](O)CC(=O)O1 [EPOTHILONE A]	5.9	5.9	20	2.2	20	TP [6]: 76%
CO[C@]12C=C[C@](C)(O1)[C@@H](OC(=O)/C=C/c1csc(C)n1)C[C@H]1C(C)=CC[C@H](C(C)C)[C@H]1/C=C\2COC1OCC(O)C(O)C1OC(C)=O (stereo partly drawn)	–	–	–	–	–	TP [8]: 56%; TP [9]: 56%
C/C(=C\c1ncccc1C)[C@@H]1C[C@@H]2O[C@]2(C)CCC[C@H](C)[C@H](O)[C@@H](C)C(=O)C(C)(C)[C@@H](O)CC(=O)O1	> 300	> 300	> 300	> 300	> 300	TP [6]: 0%
OCCCCCCNCC1OC(OCCc2cc3ccccc3[nH]2)C(OCc2ccccc2)C(OCc2ccccc2)C1OCc1ccccc1 (stereo not drawn)	–	–	–	–	–	IC50 (Somatostatin receptor): 5100 nM
CC/C=C\C=C/C(=O)N/C=C/C[C@H]1C[C@H]2C[C@H](OC(C)=O)C[C@H](Cc3cccc(O)c3C(=O)O1)O2	–	–	–	–	–	IC50 (1A9 [7]): 3.2 nM

Further lines, with some results ahead:

IC50 (1A9/ptx-22 [1]) [nM]	IC50 (1A9/ptx-22 [2]) [nM]	Compound	IC50 (1A9/ptx-10 [3]) [nM]	IC50 (1A9 [4]) [nM]	IC50 (1A9/ptx-10 [5]) [nM]	other results
11.5	11.5	CSc1nc(/C=C(\C)[C@@H]2C[C@@H]3C[C@@]3(C)CCC[C@H](C)[C@H](O)[C@@H](C)C(=O)C(C)(C)CCC(=O)O2)cs1	5.7	3.5	5.7	–
0.8	0.8	CSc1nc(/C=C(\C)[C@@H]2C[C@@H]3C[C@H]3CCC[C@H](C)[C@H](O)[C@@H](C)C(=O)C(C)(C)CCC(=O)O2)cs1	3.2	1.2	3.2	–
18	18	C/C(=C\c1cccc(C)n1)[C@@H]1C[C@@H]2O[C@]2(C)CCC[C@H](C)[C@H](O)[C@@H](C)C(=O)C(C)(C)[C@@H](O)CC(=O)O1	72	9	72	TP [6]: 45%
4.7	4.7	C/C(=C\c1csc(C)n1)[C@@H]1C[C@@H]2C[C@H]2CCC[C@H](C)[C@H](O)[C@@H](C)C(=O)C(C)(C)CCC(=O)O1	17.2	10.1	17.2	–
5	5	C/C(=C\c1csc(C)n1)[C@@H]1C[C@@H]2C[C@@]2(C)CCC[C@H](C)[C@H](O)[C@@H](C)C(=O)C(C)(C)CCC(=O)O1	52	15	52	–
